From ChEMBL document CHEMBL1126276, “Synthesis and antimalarial properties of 1-imino derivatives of 7-chloro-3-substituted-3,4-dihydro-1,9(2H,10H)-acridinediones and related structures” (J Med Chem, 1992)

How the values were obtained:
Plasmodium berghei [1] = experiment: (§1) Antimalarial activity in Plasmodium berghei infected mice (Mus musculus) after 20 mg/kg subcutaneous dose; assay type: functional
Summary of the method: (§2)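 […] in mice infected with a normal drug-sensitive P. berghei strain. Compound dissolved or suspended in sesame or peanut oil, given as a single subcutaneous dose 72 h postinfection.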

Plasmodium berghei [2] = experiment: Antimalarial activity was measured against mice (Mus musculus) infected with Plasmodium berghei by subcutaneous administration of 160 mg/kg dose; assay type: organism-based; design: dose 160 mg/kg, route subcutaneous; details: in vivo, sc; summary of the method: as §2
Plasmodium berghei [3] = experiment: (§3) Antimalarial activity in Plasmodium berghei infected mice (Mus musculus) after 40 mg/kg subcutaneous dose; assay type: functional; summary of the method: as §2
Plasmodium berghei [4] = experiment: Antimalarial activity was measured against mice (Mus musculus) infected with Plasmodium berghei by subcutaneous administration of 640 mg/kg dose; assay type: organism-based; design: dose 640 mg/kg, route subcutaneous; details: in vivo, sc; summary of the method: as §2
Plasmodium berghei [5] = experiment: Antimalarial activity was measured against mice (Mus musculus) infected with Plasmodium berghei by subcutaneous administration of 40 mg/kg dose; assay type: organism-based; design: dose 40 mg/kg, route subcutaneous; details: in vivo, sc; summary of the method: as §2
Plasmodium berghei [6] = experiment: Antimalarial activity was measured against mice (Mus musculus) infected with Plasmodium berghei by subcutaneous administration of 80 mg/kg dose; assay type: organism-based; design: dose 80 mg/kg, route subcutaneous; details: in vivo, sc; summary of the method: as §2
Plasmodium berghei [7] = experiment: Antimalarial activity was measured against mice (Mus musculus) infected with Plasmodium berghei by subcutaneous administration of 320 mg/kg dose; assay type: organism-based; design: dose 320 mg/kg, route subcutaneous; details: in vivo, sc; summary of the method: as §2
Plasmodium berghei [8] = experiment: Antimalarial activity in Plasmodium berghei infected mice (Mus musculus) after 10 mg/kg subcutaneous dose; assay type: functional
Summary of the method: (§4)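 Normal drug-sensitive P. berghei strain in mice. Compound dissolved or suspended in sesame or peanut oil, given parenterally as a single subcutaneous dose 72 h postinfection.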

Plasmodium berghei [9] = experiment: Antimalarial activity in Plasmodium berghei infected mice (Mus musculus) after subcutaneous 320 mg/kg dose; assay type: functional; summary of the method: as §4
Plasmodium berghei [10] = experiment: as §3; assay type: functional; summary of the method: as §4; remark: listed apart in the source
Plasmodium berghei [11] = experiment: Antimalarial activity in Plasmodium berghei infected mice (Mus musculus) after subcutaneous 160 mg/kg dose; assay type: functional; summary of the method: as §4
Plasmodium berghei [12] = experiment: Antimalarial activity in Plasmodium berghei infected mice (Mus musculus) after subcutaneous 640 mg/kg dose; assay type: functional; summary of the method: as §4
Plasmodium berghei [13] = experiment: as §1; assay type: functional; summary of the method: as §4; remark: listed apart in the source
Plasmodium berghei [14] = experiment: (§5) Antimalarial activity in Plasmodium berghei infected mice (Mus musculus) after 80 mg/kg subcutaneous dose; assay type: functional; summary of the method: as §4
Plasmodium berghei [15] = experiment: Antimalarial activity Plasmodium berghei infected mice (Mus musculus) after 640 mg/kg subcutaneous dose; assay type: functional; summary of the method: as §2
Plasmodium berghei [16] = experiment: as §5; assay type: functional; summary of the method: as §2; remark: listed apart in the source
Plasmodium berghei [17] = experiment: Antimalarial activity in Plasmodium berghei infected mice (Mus musculus) after 320 mg/kg subcutaneous dose; assay type: functional; summary of the method: as §2
Plasmodium berghei [18] = experiment: Antimalarial activity was measured against mice (Mus musculus) infected with Plasmodium berghei by subcutaneous administration of 20 mg/kg dose; assay type: organism-based; design: dose 20 mg/kg, route subcutaneous; details: in vivo, sc; summary of the method: as §2
Plasmodium berghei [19] = experiment: Antimalarial activity in Plasmodium berghei infected mice (Mus musculus) after 160 mg/kg subcutaneous dose; assay type: functional; summary of the method: as §2

| SMILES | Delta mean survival time (Plasmodium berghei [1]) | No. of toxic deaths (Plasmodium berghei [2]) | Delta mean survival time (Plasmodium berghei [3]) | No. of toxic deaths (Plasmodium berghei [4]) | No. of toxic deaths (Plasmodium berghei [5]) | No. of toxic deaths (Plasmodium berghei [6]) | No. of toxic deaths (Plasmodium berghei [7]) | No. of cured mice (Plasmodium berghei [8]) | No. of cured mice (Plasmodium berghei [9]) | No. of cured mice (Plasmodium berghei [10]) | No. of cured mice (Plasmodium berghei [11]) | No. of cured mice (Plasmodium berghei [12]) | No. of cured mice (Plasmodium berghei [13]) | No. of cured mice (Plasmodium berghei [14]) | Delta mean survival time (Plasmodium berghei [15]) | Delta mean survival time (Plasmodium berghei [16]) | Delta mean survival time (Plasmodium berghei [17]) | No. of toxic deaths (Plasmodium berghei [18]) | Delta mean survival time (Plasmodium berghei [19]) |
| --- | --- | --- | --- | --- | --- | --- | --- | --- | --- | --- | --- | --- | --- | --- | --- | --- | --- | --- | --- |
| CN(C)CCC/N=C1\CC(c2ccc(Cl)cc2Cl)Cc2nc3c(Cl)cccc3c(O)c21 (configuration not stated) | 0 | 5 | 0.5 | 5 | 1 | 4 | 5 | – | – | – | – | – | – | – | – | – | – | – | – |
| CCCCNC(CC)C/N=C1\CC(c2ccc(Cl)cc2Cl)Cc2nc3ccc(Cl)cc3c(O)c21 (configuration not stated) | – | – | – | – | – | – | – | 4 | 5 | 5 | 5 | 5 | 5 | 5 | – | – | – | – | – |
| CCN(CC)CCCC(C)/N=C1\CC(c2ccc(C(F)(F)F)cc2)Cc2nc3ccc(Cl)cc3c(O)c21 (configuration not stated) | 10.8 | – | – | – | – | 1 | 2 | – | 3 | 5 | 5 | 2 | 3 | 4 | 3.3 | – | – | – | – |
| O=c1c2c(n(O)c3ccc(Cl)cc13)CC(c1cccc(C(F)(F)F)c1)C/C2=N\CCCCN1CCCC1 (configuration not stated) | – | 5 | 4.6 | 5 | 3 | – | 4 | – | – | – | – | – | – | – | – | 3.7 | 0.5 | – | – |
| CN(C)CCC/N=C1\CC(c2ccc(C(F)(F)F)cc2)Cc2nc3ccccc3c(O)c21 (configuration not stated) | 5.3 | 5 | – | 5 | 5 | – | – | – | – | – | – | – | – | – | – | – | – | 1 | – |
| CCN(CC)CC/N=C1\CC(c2ccc(C(F)(F)F)cc2)Cc2c1c(=O)c1cc(Cl)ccc1n2O (configuration not stated) | 10.5 | 1 | 10.8 | 2 | – | – | 1 | – | 4 | 2 | 4 | 3 | 1 | 5 | – | – | – | – | – |
| CN(C)CCC/N=C1\CC(c2ccc(C(F)(F)F)cc2)Cc2c1c(=O)c1cc(Cl)ccc1n2O (configuration not stated) | – | 2 | – | 5 | – | – | 3 | – | 2 | 5 | 3 | 1 | 5 | 4 | – | – | – | – | – |
| CC1/C(=N\CCCN(C)C)c2c(n(O)c3ccc(Cl)cc3c2=O)CC1c1ccc(C(F)(F)F)cc1 (configuration not stated) | 8.1 | 5 | 10.2 | 5 | – | – | 5 | – | – | 2 | – | – | – | 5 | – | – | – | – | – |
| CN(C)CCC/N=C1\CC(c2ccc(C(F)(F)F)cc2)Cc2nc3ccc(Cl)cc3c(O)c21 (configuration not stated) | 10.4 | 1 | – | 3 | – | – | 2 | – | 2 | 5 | 3 | 2 | 3 | 5 | – | – | – | – | – |
| COc1ccccc1C1C/C(=N\CCCN(C)C)c2c(n(O)c3ccc(Cl)cc3c2=O)C1 (configuration not stated) | – | 5 | 0.3 | 5 | 1 | – | – | – | – | – | – | – | – | – | – | – | – | – | – |
| Oc1c2c(nc3ccc(Cl)cc13)CC(c1ccc(Cl)cc1Cl)C/C2=N\CCCN1CCCC1 (configuration not stated) | 22.9 | – | – | – | – | – | – | 1 | 5 | 5 | 5 | 5 | 4 | 5 | – | – | – | – | – |
| CN(C)CCC/N=C1\CC(c2ccc(C(F)(F)F)cc2)Cc2nc3cc(Cl)ccc3c(O)c21 (configuration not stated) | 2.1 | 5 | 5.4 | 5 | 3 | 3 | 5 | – | – | – | – | – | – | – | – | 6.4 | – | – | – |
| CCN(CC)CCCC/N=C1\CC(c2ccc(Cl)cc2Cl)Cc2nc3ccc(Cl)cc3c(O)c21 (configuration not stated) | – | – | – | – | – | – | – | 2 | 5 | 5 | 5 | 5 | 5 | 5 | – | – | – | – | – |
| CCCC/N=C1\CC(c2ccc(Cl)c(Cl)c2)Cc2nc3ccc(Cl)cc3c(O)c21 (configuration not stated) | – | 5 | – | 1 | 4 | 3 | – | – | – | – | – | – | – | – | 2.5 | 1.5 | 1.2 | 5 | – |
| CCN(CC)CCC/N=C1\CC(c2ccc(C(F)(F)F)cc2)Cc2c1c(=O)c1cc(Cl)ccc1n2O (configuration not stated) | 10.1 | 3 | 16.8 | 5 | – | 3 | 3 | – | 2 | 3 | 2 | – | 2 | 2 | – | – | – | – | – |
| CN(C)CCC/N=C1\CC2(CCCCC2)Cc2c1c(=O)c1cc(Cl)ccc1n2O | – | 5 | – | 5 | 5 | – | – | – | – | – | – | – | – | – | – | – | – | – | – |
| C=CCNCC/N=C1\CC(c2ccc(C(F)(F)F)cc2)Cc2c1c(=O)c1cc(Cl)ccc1n2O (configuration not stated) | 7.8 | – | 8.4 | 5 | – | 3 | 5 | – | – | 2 | 5 | – | – | 1 | – | – | – | – | – |
| O=C1CC(c2ccc(C(F)(F)F)cc2)Cc2c1c(=O)c1cc(Cl)c(F)cc1n2O (configuration not stated) | 9 | 5 | – | 5 | 5 | 5 | 5 | – | – | – | – | – | – | – | – | – | – | – | – |
| OCCN(CCO)CCC/N=C1\CC(c2ccc(Cl)cc2Cl)Cc2nc3ccc(Cl)cc3c(O)c21 (configuration not stated) | 10.9 | – | 10.9 | – | – | – | – | 1 | 5 | 4 | 5 | 5 | 4 | 5 | – | – | – | – | – |
| CCn1c2c(c(=O)c3cc(Cl)ccc31)C(=O)CC(c1ccc(C(F)(F)F)cc1)C2 (configuration not stated) | – | 2 | 0 | 1 | 2 | – | – | – | – | – | – | – | – | – | 0 | – | – | – | 0 |
| CCN(CC)CC/N=C1\CC(c2ccc(Cl)cc2Cl)Cc2nc3ccc(Cl)cc3c(O)c21 (configuration not stated) | – | – | – | – | – | – | – | 5 | 5 | 5 | 5 | 5 | 5 | 5 | – | – | – | – | – |
| CN(C)CCC/N=C1\CC(c2ccccc2Cl)Cc2c1c(=O)c1cc(Cl)ccc1n2O (configuration not stated) | – | 1 | 3 | 5 | 2 | – | – | – | – | – | – | – | – | – | – | – | – | – | 4 |
| O=c1c2c(n(O)c3ccc(Cl)cc13)CC(c1cccc(C(F)(F)F)c1)C/C2=N\CCCCCN1CCCC1 (configuration not stated) | – | 5 | 0.6 | 5 | 4 | – | – | – | – | – | – | – | – | – | – | – | – | – | – |
